Source: ChEMBL document CHEMBL1122890, “Resolved monophenolic 2-aminotetralins and 1,2,3,4,4a,5,6,10b-octahydrobenzo[f]quinolines: structural and stereochemical considerations for centrally acting pre- and postsynaptic dopamine-receptor agonists” (1985)
Activity calls are given as the source filed them. The calls are words filed in the database; no cut-off is given here.

How the values were obtained:
Rattus norvegicus [1] = experiment: Evaluated for dopa accumulation (biochemical activity) in rat limbic system; Inactive at 50 umol/kg; format: functional, organism-based
Method in brief: (§1)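 Male Sprague-Dawley rats, 200-300 g. Compound dissolved in saline (sometimes with a little glacial acetic acid or warming), neutral pH, given sc at 50 μmol/kg. Dopa in limbic forebrain and striatum was measured by HPLC with electrochemical detection and expressed as percent of controls.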

Rattus norvegicus [2] = experiment: Evaluated for the dose giving a half-maximal decrease of dopa formation in the rat brain, at a dose of 50000 (nmol/kg); format: functional
Method in brief: (§2)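 Male Sprague-Dawley rats (200-300 g) received sc doses in saline, neutral pH. Dopa was measured in each brain area by HPLC with electrochemical detection. A separate dose-response curve was built per substance and brain area from four to six dose levels (n = 3-5). The dose giving half-maximal decrease of Dopa formation was estimated from that curve. Student's t-test was used, p ≤ 0.05.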

Rattus norvegicus [3] = experiment: Evaluated for dopa accumulation (biochemical activity) in rat striatum; Inactive at 50 umol/kg; format: functional, organism-based; method in brief: as §1
Rattus norvegicus [4] = experiment: Evaluated for the dose giving a half-maximal decrease of dopa formation in the rat brain, at a dose of 213000 (nmol/kg); format: functional; method in brief: as §2
Rattus norvegicus [5] = species: Rattus norvegicus; experiment: Evaluated for dopa accumulation (biochemical activity) in rat striatum; format: functional; method in brief: as §1
Rattus norvegicus [6] = species: Rattus norvegicus; experiment: Evaluated for dopa accumulation (biochemical activity) in rat limbic system; format: functional; method in brief: as §1
Rattus norvegicus [7] = experiment: Evaluated for the dose giving a half-maximal decrease of dopa formation in the rat brain, at a dose of 3100 (nmol/kg); format: functional; method in brief: as §2
Rattus norvegicus [8] = experiment: Evaluated for the dose giving a half-maximal decrease of dopa formation in the rat brain, at a dose of 31000 (nmol/kg); format: functional; method in brief: as §2
Rattus norvegicus [9] = experiment: Evaluated for the dose giving a half-maximal decrease of dopa formation in the rat brain, at a dose of 310 (nmol/kg); format: functional; method in brief: as §2
Rattus norvegicus [10] = experiment: Evaluated for the dose giving a half-maximal decrease of dopa formation in the rat brain, at a dose of 39000 (nmol/kg); format: functional; method in brief: as §2
Rattus norvegicus [11] = experiment: Evaluated for the dose giving a half-maximal decrease of dopa formation in the rat brain, at a dose of 1300 (nmol/kg); format: functional; method in brief: as §2
Rattus norvegicus [12] = experiment: Evaluated for the dose giving a half-maximal decrease of dopa formation in the rat brain, at a dose of 13000 (nmol/kg); format: functional; method in brief: as §2

SMILES	ED50 (Rattus norvegicus [5]) [µmol/kg]	ED50 (Rattus norvegicus [6]) [µmol/kg]	also measured
Br.CCCCN1CCCC2c3cc(O)ccc3CC[C@H]21 (some centres undefined)			ED50 (Rattus norvegicus [1]): inactive; Accumulation counts (Rattus norvegicus [2]): <75; ED50 (Rattus norvegicus [3]): inactive
CCCN1CCC[C@@H](c2cccc(O)c2)C1.Cl [PRECLAMOL HYDROCHLORIDE]	1.7	0.8	Accumulation counts (Rattus norvegicus [4]): 12
CCCN1CCC[C@@H]2c3cccc(O)c3CC[C@H]21	0.41	0.32	ED50 (Rattus norvegicus [1]): inactive; Accumulation counts (Rattus norvegicus [7]): <59 Counts; Accumulation counts (Rattus norvegicus [2]): 31; ED50 (Rattus norvegicus [3]): inactive; Accumulation counts (Rattus norvegicus [8]): <138 Counts
CN1CCc2cccc3c2[C@H]1Cc1ccc(O)c(O)c1-3 [APOMORPHINE]	0.22	0.19	
CCCN(CCC)[C@H]1CCc2c(O)cccc2C1.Cl	0.0037	0.0037	Accumulation counts (Rattus norvegicus [9]): <155 Counts
CCCN(CCC)[C@@H]1CCc2ccc(O)cc2C1	0.011	0.0095	
CCCN1CCC[C@H]2c3cccc(O)c3CC[C@H]21			ED50 (Rattus norvegicus [1]): inactive; ED50 (Rattus norvegicus [3]): inactive
CCCN(CCC)[C@@H]1CCc2c(O)cccc2C1.Cl	0.65	0.41	Accumulation counts (Rattus norvegicus [10]): <43
CCCN1CCC[C@H]2c3cccc(O)c3CC[C@@H]21	0.014	0.014	Accumulation counts (Rattus norvegicus [11]): <62 Counts; Accumulation counts (Rattus norvegicus [7]): <78 Counts
CCCN(CCC)[C@H]1CCc2ccc(O)cc2C1	2.4	1.9	
CCCN1CCC[C@H](c2cccc(O)c2)C1.Cl	1.3	1	Accumulation counts (Rattus norvegicus [12]): 78
